pIC50: −log10 of the molar value.
Key:
Plasmodium falciparum [1] = experiment: (§1) In vitro antimalarial activity for chloroquine-resistant Plasmodium falciparum in schizont maturation assay; format: functional
In short: (§2)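 P. falciparum (lab chloroquine-sensitive strains; resistant field isolate from Jagadalpur patients) in O+ human RBCs, RPMI 1640 + 10% human serum, 37 °C, 5% CO2; sorbitol-synchronized rings at 2% in erythrocytes. Double dilutions, duplicate wells, 24 h. Giemsa smears: mature schizonts counted among 200 asexual parasites; inhibition = (1 − Nt/Nc) × 100.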

Plasmodium falciparum [2] = experiment: (§3) In vitro antimalarial activity for chloroquine-sensitive Plasmodium falciparum in schizont maturation assay; format: functional, organism-based; in short: as §2
Plasmodium falciparum [3] = experiment: as §3; format: functional
In short: (§4)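 Chloroquine-sensitive P. falciparum, sorbitol-synchronized ring stages, cultured in O+ human RBCs in RPMI 1640 with 10% human serum at 37 °C under 5% CO2. Duplicate wells held erythrocytes at 2% ring-stage parasitaemia across double dilutions of compound. After 24 h, Giemsa smears were scored for mature schizonts among 200 asexual parasites. Inhibition was calculated as (1 − Nt/Nc)×100 against medium-only controls.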

Plasmodium falciparum [4] = experiment: as §1; format: functional, organism-based; in short: as §2
Plasmodium falciparum [5] = experiment: In vitro antimalarial activity as schizont maturation against drug-sensitive Plasmodium falciparum; format: functional; in short: as §4
Plasmodium falciparum [6] = experiment: In vitro antimalarial activity as schizont maturation against drug-resistant Plasmodium falciparum; format: functional; in short: as §2

| Compound | IC90 (Plasmodium falciparum [1]) | IC99 (Plasmodium falciparum [1]) | pIC50 (Plasmodium falciparum [2]) | IC90 (Plasmodium falciparum [3]) | IC99 (Plasmodium falciparum [3]) | pIC50 (Plasmodium falciparum [4]) | IC90 (Plasmodium falciparum [5]) | IC90 (Plasmodium falciparum [6]) |
| --- | --- | --- | --- | --- | --- | --- | --- | --- |
| O=C1NC2CC/C=C\CCC12 (stereo unspecified) | 26.1 µM | 48.7 µM | 5.17 | 25.4 µM | 43.4 µM | 5.14 | – | – |
| O=C1C2CC=CCC2N1Cc1ccccc1 (stereo unspecified) | 6.1 µM | 6.4 µM | 5.82 | 5.6 µM | 6.1 µM | 5.80 | – | – |
| O=C1NC2CC=CCC12 (stereo unspecified) | 21.2 µM | 25.3 µM | 5.04 | 19.3 µM | 23.2 µM | 5.06 | – | – |
| O=C1NC2CCCCCCC12 (stereo unspecified) | 33.9 µM | 54.8 µM | 5.09 | 33.7 µM | 51.2 µM | 5.08 | – | – |
| O=C1C2CCCC2N1Cc1ccccc1 (stereo unspecified) | 12.4 µM | 14.5 µM | 5.19 | 11.2 µM | 12.3 µM | 5.13 | – | – |
| O=C1C2CCCCCCC2N1Cc1ccccc1 (stereo unspecified) | 19.4 µM | 27.4 µM | 5.09 | 18.8 µM | 25.2 µM | 5.10 | – | – |
| CCN(CC)CCCC(C)Nc1ccnc2cc(Cl)ccc12 (stereo unspecified) [CHLOROQUINE] | – | – | – | – | – | – | 0.05 µM | 0.5 µM |
| O=C1NC2CCCC12 (stereo unspecified) | 34.5 µM | 48.7 µM | 4.87 | 31.9 µM | 42.2 µM | 4.91 | – | – |
| O=C1C2CC=CC=CC2N1Cc1ccccc1 (stereo unspecified) | 2.9 µM | 3.3 µM | 5.74 | 2.8 µM | 3.2 µM | 5.74 | – | – |
| O=C1NC2C=CC=CCC12 (stereo unspecified) | 15.4 µM | 24.8 µM | – | 14.5 µM | 20.1 µM | 5.34 | – | – |
| O=C1C2CC/C=C\CCC2N1Cc1ccccc1 (stereo unspecified) | 11.4 µM | 14.5 µM | 5.27 | 10.7 µM | 13.3 µM | 5.24 | – | – |

Reference: ChEMBL document CHEMBL1142002, “Design, synthesis and biological evaluation of novel bicyclic beta-lactams as potential antimalarials” (Bioorg Med Chem Lett, 2005)
